# System: HEK-293T
# Test: Multiplex assay against HEK293T
# Format: toxicity, cell-based
# Conditions: human
# Procedure, shortened: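 Imaging took place on a CQ1 microscope at 37°C and 5% CO2 once compound had been added to live cells stained at seeding with Hoechst33342, BioTracker Green Microtubule Cytoskeleton Dye, MitoTracker Red and Annexin V Alexa Fluor 680. CellPathfinder machine-learning gating classed cells as Hoechst high-intensity objects or normal cells, classed normal cells as having healthy, pyknosed or fragmented nuclei, and classed pyknosed cells as mitotic or apoptotic. Tubulin, mitochondrial-mass and membrane-permeability phenotypes are per cents of the healthy-nucleus cells.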
# [1] = 12 h, 1 µM, compound concentration 1 uM, replicate 1
# [2] = 12 h, 1 µM, compound concentration 1 uM, replicate 2
# [3] = 12 h, 10 µM, compound concentration 10 uM, replicate 1
# [4] = 12 h, 10 µM, compound concentration 10 uM, replicate 2
# [5] = 24 h, 1 µM, compound concentration 1 uM, replicate 1
# [6] = 24 h, 1 µM, compound concentration 1 uM, replicate 2
# [7] = 24 h, 10 µM, compound concentration 10 uM, replicate 1
# [8] = 24 h, 10 µM, compound concentration 10 uM, replicate 2
# [9] = 48 h, 1 µM, compound concentration 1 uM, replicate 1
# [10] = 48 h, 1 µM, compound concentration 1 uM, replicate 2
# [11] = 48 h, 10 µM, compound concentration 10 uM, replicate 1
# [12] = 48 h, 10 µM, compound concentration 10 uM, replicate 2
smiles,measurement,setting,value
CN(C)C/C=C/C(=O)Nc1ccc(C(=O)N2CCCC(Nc3ncc(Cl)c(-c4c[nH]c5ccccc45)n3)C2)cc1 (stereo not given),Population Apoptotic (%),[1],46%
same,Population Fragmented Nuclei (%),[1],8%
same,Population Healthy Nuclei (%),[1],55%
same,Population Hoechst High Intensity Objects (%),[1],30%
same,Population Membrane Permeable-Phenotype (%),[1],0%
same,Population Mitochondria Different-Phenotype (%),[1],87%
same,Population Mitotic Cells (%),[1],53%
same,Population Normal (%),[1],69%
same,Population Pyknosed Nuclei (%),[1],35%
same,Population Tubulin-Different-Phenotype (%),[1],69%
same,Total Cell Count,[1],227
same,Population Apoptotic (%),[2],63%
same,Population Fragmented Nuclei (%),[2],6%
same,Population Healthy Nuclei (%),[2],64%
same,Population Hoechst High Intensity Objects (%),[2],23%
same,Population Mitochondria Different-Phenotype (%),[2],89%
same,Population Mitotic Cells (%),[2],36%
same,Population Normal (%),[2],76%
same,Population Pyknosed Nuclei (%),[2],29%
same,Population Tubulin-Different-Phenotype (%),[2],70%
same,Total Cell Count,[2],231
same,Population Apoptotic (%),[3],62%
same,Population Fragmented Nuclei (%),[3],12%
same,Population Healthy Nuclei (%),[3],57%
same,Population Hoechst High Intensity Objects (%),[3],35%
same,Population Membrane Permeable-Phenotype (%),[3],0%
same,Population Mitochondria Different-Phenotype (%),[3],95%
same,Population Mitotic Cells (%),[3],37%
same,Population Normal (%),[3],64%
same,Population Pyknosed Nuclei (%),[3],30%
same,Population Tubulin-Different-Phenotype (%),[3],79%
same,Total Cell Count,[3],269
same,Population Apoptotic (%),[4],77%
same,Population Fragmented Nuclei (%),[4],7%
same,Population Healthy Nuclei (%),[4],64%
same,Population Hoechst High Intensity Objects (%),[4],29%
same,Population Mitotic Cells (%),[4],22%
same,Population Normal (%),[4],70%
same,Population Pyknosed Nuclei (%),[4],28%
same,Population Tubulin-Different-Phenotype (%),[4],81%
same,Total Cell Count,[4],181
same,Population Apoptotic (%),[5],72%
same,Population Fragmented Nuclei (%),[5],15%
same,Population Healthy Nuclei (%),[5],62%
same,Population Hoechst High Intensity Objects (%),[5],27%
same,Population Membrane Permeable-Phenotype (%),[5],0%
same,Population Mitochondria Different-Phenotype (%),[5],85%
same,Population Mitotic Cells (%),[5],27%
same,Population Normal (%),[5],72%
same,Population Pyknosed Nuclei (%),[5],22%
same,Population Tubulin-Different-Phenotype (%),[5],74%
same,Total Cell Count,[5],222
same,Population Apoptotic (%),[6],74%
same,Population Fragmented Nuclei (%),[6],9%
same,Population Healthy Nuclei (%),[6],67%
same,Population Hoechst High Intensity Objects (%),[6],26%
same,Population Mitochondria Different-Phenotype (%),[6],89%
same,Population Mitotic Cells (%),[6],25%
same,Population Normal (%),[6],73%
same,Population Pyknosed Nuclei (%),[6],23%
same,Population Tubulin-Different-Phenotype (%),[6],70%
same,Total Cell Count,[6],207
same,Population Apoptotic (%),[7],74%
same,Population Fragmented Nuclei (%),[7],19%
same,Population Healthy Nuclei (%),[7],55%
same,Population Hoechst High Intensity Objects (%),[7],49%
same,Population Membrane Permeable-Phenotype (%),[7],0%
same,Population Mitochondria Different-Phenotype (%),[7],96%
same,Population Mitotic Cells (%),[7],25%
same,Population Normal (%),[7],50%
same,Population Pyknosed Nuclei (%),[7],24%
same,Population Tubulin-Different-Phenotype (%),[7],52%
same,Total Cell Count,[7],314
same,Population Apoptotic (%),[8],88%
same,Population Fragmented Nuclei (%),[8],10%
same,Population Healthy Nuclei (%),[8],68%
same,Population Hoechst High Intensity Objects (%),[8],34%
same,Population Mitochondria Different-Phenotype (%),[8],98%
same,Population Mitotic Cells (%),[8],11%
same,Population Normal (%),[8],65%
same,Population Pyknosed Nuclei (%),[8],20%
same,Population Tubulin-Different-Phenotype (%),[8],77%
same,Total Cell Count,[8],197
same,Population Apoptotic (%),[9],67%
same,Population Fragmented Nuclei (%),[9],16%
same,Population Healthy Nuclei (%),[9],59%
same,Population Hoechst High Intensity Objects (%),[9],30%
same,Population Membrane Permeable-Phenotype (%),[9],0%
same,Population Mitochondria Different-Phenotype (%),[9],79%
same,Population Mitotic Cells (%),[9],32%
same,Population Normal (%),[9],69%
same,Population Pyknosed Nuclei (%),[9],23%
same,Population Tubulin-Different-Phenotype (%),[9],71%
same,Total Cell Count,[9],239
same,Population Apoptotic (%),[10],81%
same,Population Fragmented Nuclei (%),[10],6%
same,Population Healthy Nuclei (%),[10],65%
same,Population Hoechst High Intensity Objects (%),[10],26%
same,Population Mitochondria Different-Phenotype (%),[10],95%
same,Population Mitotic Cells (%),[10],18%
same,Population Normal (%),[10],73%
same,Population Pyknosed Nuclei (%),[10],27%
same,Population Tubulin-Different-Phenotype (%),[10],74%
same,Total Cell Count,[10],184
same,Population Apoptotic (%),[11],55%
same,Population Fragmented Nuclei (%),[11],62%
same,Population Healthy Nuclei (%),[11],14%
same,Population Hoechst High Intensity Objects (%),[11],67%
same,Population Membrane Permeable-Phenotype (%),[11],0%
same,Population Mitochondria Different-Phenotype (%),[11],100%
same,Population Mitotic Cells (%),[11],44%
same,Population Normal (%),[11],32%
same,Population Pyknosed Nuclei (%),[11],23%
same,Population Tubulin-Different-Phenotype (%),[11],23%
same,Total Cell Count,[11],361
same,Population Apoptotic (%),[12],80%
same,Population Fragmented Nuclei (%),[12],47%
same,Population Healthy Nuclei (%),[12],30%
same,Population Hoechst High Intensity Objects (%),[12],58%
same,Population Mitochondria Different-Phenotype (%),[12],94%
same,Population Mitotic Cells (%),[12],20%
same,Population Normal (%),[12],41%
same,Population Pyknosed Nuclei (%),[12],21%
same,Population Tubulin-Different-Phenotype (%),[12],57%
same,Total Cell Count,[12],277
